hiPSC survival = hiPSC single-cell survival enhancement | 360,000 compounds, 0.044% hits | survival enhancement, % at 20 µM | ATPlite luminescence; 100% = ROCK inhibitor wells, 0% = DMSO; in the data active = survival enhancement above about 18%;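 also: cells exposed to compounds for 16 hours before the ATP read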
Cardio protect = myocardial damage modulation in H9c2 cells; H9c2 cardiomyocytes, H2O2 injury protection, ATPLite, 2 h; protection from H2O2 cell death, % at 20 µM; 360,000 compounds, 0.63% hits; AID 588492;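 active = compounds giving at least 50% protection of heart cells from peroxide-induced death in the single-dose screen, raw or plate-pattern-corrected value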;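 also: 0% = DMSO wells with peroxide and 100% = DMSO wells without peroxide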
XBP1 UPR activ = adaptive UPR (XBP1) activation | 330,000 compounds, 0.33% hits | AID 463104 | CHO-XBP1 luciferase reporter, IRE1-XBP1 UPR activation, luminescence; percent of tunicamycin response, DMSO as zero | activation, % at 20 µM;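 active = versus positive control, 20 µM dose yields 30% or more activation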;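 also: 100% = tunicamycin at 10 µg/mL and 0% = DMSO only wells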
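Material: CHO cell line with stable XBP1 luciferase reporter; buffer or medium: F12 medium containing 10% fetal bovine serum; compound: single point, 20 µM final compound, 1% DMSO; incubation: 6 h treatment, 37 °C; measured by: glow luminescence from Steady-Glo reagent; evaluation: activation, % of tunicamycin; control set: tunicamycin high, DMSO low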
CHOP inh = CHOP inhibition in unfolded protein response | inhibition, % at 10 µM | CHO-K1 CHOP-promoter luciferase, tunicamycin-induced, 15-18 h | 220,000 compounds, 3.8% hits | AID 2732;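 active = compounds that reduced the stress-induced luciferase reporter signal by more than about 70% of percent inhibition, limit read from the data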;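 also: 0% = tunicamycin plus vehicle and 100% = wells without tunicamycin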
CHOP UPR activ = apoptotic UPR (CHOP) activation; CHO-CHOP luciferase reporter, luminescence; percent of tunicamycin response over DMSO baseline; activation, % at 10 µM; 330,000 compounds, 0.34% hits;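 active = at 10 µM dose, activation of 40% or more, normalized to positive control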;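 also: 100% = tunicamycin at 10 µg/mL and 0% = DMSO alone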
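Evaluation: % reporter activation, DMSO baseline versus tunicamycin full activation; System: CHO-CHOP luciferase reporter cell line; Input: 500 cells/well; Incubation: 6 h compound treatment, 37 °C; Measured by: Steady-Glo luciferase luminescence; Dosing: one dose, 10 µM in 0.5% DMSO; Buffer or medium: F12 medium, 10% FBS; Benchmarks: positive tunicamycin 10 µg/mL, negative DMSO alone.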
Active calls of the source: *; . = not tested or not shown. The entries come from a sample that favours hits as a whole.

SMILES	hiPSC survival	Cardio protect	XBP1 UPR activ	CHOP inh	CHOP UPR activ
CC(C)CC(c1nnnn1CC1CCCO1)N1CCN(c2cccc(Cl)c2)CC1 (stereo not given)	10.5	-9.4	-4.6	83.0*	1.5
O=C(Nc1ccccc1NC(=O)c1c(F)c(F)c(F)c(F)c1F)c1c(F)c(F)c(F)c(F)c1F	-3.1	-33.5	-0.7	76.9*	1.8
Cc1cn([C@H]2C[C@H](O)[C@@H](/C=C/C(=O)NCCC(c3ccccc3)c3ccccc3)O2)c(=O)[nH]c1=O	0.9	5.9	.	.	.
CN(C)CCN1CCN(C2CN(CCc3ccccc3)S(=O)(=O)C2)CC1 (stereo not given)	-1.3	-0.1	.	.	.
O=C(Nc1ccc(N2CCCC2)c(S(=O)(=O)Nc2cccc(C(F)(F)F)c2)c1)c1cccs1	1.2	-10.0	-3.1	90.3*	-1.6
NC(CCc1ccccc1)c1csc(Nc2nccc(C(F)(F)F)n2)n1 (stereo not given)	-0.5	-1.9	.	.	.
N#C/C(=C\c1cn[nH]c1-c1ccc(Cl)cc1)C(=O)NC1CC1	-1.0	-0.4	4.3	-12.6	1.1
CC(C)(C)c1ccc(CNc2ccc([N+](=O)[O-])cn2)cc1	-1.7	-14.4	.	86.7*	.
O=C(Nc1ccccc1Cl)c1cc(C2CCCN(C(=O)c3ccccc3)C2)on1 (stereo not given)	-1.6	-5.1	.	.	.
O=C(Nc1ccc(Cl)cc1)Nc1cccc2nsnc12	-0.5	-20.3	1.2	73.0*	12.0
CCCC(=O)n1nc(-c2cccnc2)nc1NCc1ccccc1	-0.6	0.3	.	70.2*	.
O=c1c2ccccc2nc(-c2ccco2)n1Cc1ccccc1	-1.0	-1.9	1.8	47.2	6.2
COCCNC(=O)c1cn(C)c2ccc(S(=O)(=O)N3CCCC3)cc2c1=O	-0.3	4.3	-8.0	.	0.0
Cc1ccc(N=CC2=C(O)CC(C)(C)CC2=O)nc1	-1.5	4.3	7.2	6.9	-0.7
COCCNC(=O)C1(C)CCCN(C(=O)c2ccccc2)C1 (stereo not given)	-0.7	0.8	.	.	.
CCCn1c(=O)c(C(=O)NCCc2ccc(Cl)cc2)c(O)c2ccccc21	-0.7	53.6*	-5.1	.	2.1
Cc1ccc(C)c(N=Nc2ccc(O)c3ncccc23)c1	-3.8	14.5	-5.8	102.5*	12.9
COc1ccc(C(=O)N2CCN(c3ccc([N+](=O)[O-])c(-n4nc(C)cc4C)c3)CC2)cc1	-1.8	-3.6	-3.1	-3.4	3.1
CO/N=C/c1ccc(N2CCCC2)c([N+](=O)[O-])c1	0.1	-4.4	6.1	-14.4	3.6
NC(=S)NN=C1CSSC1	-2.4	-2.3	.	.	.
COc1ccc(C2=CC3=C(Br)C(=O)C(C)(O)C(=O)C3=CO2)cc1 (stereo not given)	2.8	6.9	-2.0	95.1*	2.5
Cc1cc(N)n(-c2nc(-c3cccnc3)nc3ccccc23)n1	4.2	86.4*	0.4	-6.1	0.5
CCCn1c(C(=O)OC)cc2c1ccn2-c1ccc(F)cc1	-1.5	-6.9	2.6	71.0*	2.8
CCO/N=C1\C(=O)N(c2ccccc2)c2ccccc21	-1.0	6.7	4.0	33.1	-0.6
COC(=O)Nc1ccc(S(=O)(=O)Nc2ccc(C)cc2)cc1	.	.	.	14.2	.
SMILES	hiPSC survival	Cardio protect	XBP1 UPR activ	CHOP inh	CHOP UPR activ
Cc1nc(-c2cccnc2)sc1C(=O)Nc1cccc(C(F)(F)F)c1	-2.0	-1.2	-1.9	82.7*	-4.1
O=C(/C=C/c1ccc(Cl)cc1Cl)N(Cc1ccc(Cl)cc1)C1CCS(=O)(=O)C1 (stereo not given)	-2.3	-10.0	-3.0	79.2*	0.6
COc1ccc2oc(=O)c(C(=O)Nc3cccc(C)c3)cc2c1	0.0	-8.3	9.9	82.2*	7.1
CC(C)(C)OC(=O)NCCCC[C@H](NC(=O)c1[nH]cnc1C(=O)Nc1ccc(Cl)cc1)C(=O)OC(C)(C)C	5.1	20.8	6.5	-2.1	3.4
Cc1cc(C)c(S(=O)(=O)NCc2ccc3c(c2)cc(C)n3C)c(C)c1	-1.7	-3.4	-0.7	70.9*	-1.0
O=C(Cc1ccc(NC(=O)C2CCN(C(=O)C3CCCC3)CC2)cc1)Nc1ccc(C(=O)N2CCOCC2)cc1	-1.3	0.9	.	.	.
COc1ccc(CCn2c(=O)c3cccnc3n(Cc3ccc([N+](=O)[O-])cc3)c2=O)cc1OC	-2.3	55.7*	.	8.2	.
Cc1c(O)ccc2c(-c3ccccc3)cc(=O)oc12	-0.5	83.9*	-0.1	.	1.3
O=C(c1c(F)c(F)c(F)c(F)c1F)N1CCN(c2cccc(C(F)(F)F)c2)CC1	-3.4	-3.4	1.4	81.9*	-0.3
Cc1cc(=O)n2nc(-c3ccc(C(F)(F)F)cc3)sc2n1	-2.3	-8.0	-1.4	75.4*	1.4
OC(c1cccc(Cl)c1)c1nc(-c2csc3ccccc23)cs1 (stereo not given)	-3.6	-16.4	.	.	.
CCOC(=O)c1sc2nccc(N(C)C)c2c1N=CNOCc1ccccc1	-2.4	1.0	2.8	75.1*	-0.2
C=CCc1ccccc1OCC(O)CN1CCN(c2ccc(C)cc2)CC1 (stereo not given)	-1.7	10.0	-2.6	79.2*	1.9
CCCCCCCCCCCCCCCCOCC(COCC(F)(F)F)OP(=O)(O)OCO (stereo not given)	.	.	.	-4.5	.
COCCCNCCCOc1ccc(C(C)(C)c2ccccc2)cc1	0.0	1.7	-2.0	46.4	1.5
CN(C)S(=O)(=O)c1ccc(N2CCCC2)c(C(=O)Nc2nc(-c3ccc(F)c(F)c3)cs2)c1	-0.1	-3.4	2.7	0.1	3.2
O=C(NNc1c2ccccc2nc2ccccc12)c1ccc(O)cc1	-2.0	42.8	4.0	14.0	-0.2
COc1ccc(-c2nc(SC)n(C(=O)c3ccco3)n2)cc1	-4.2	-8.1	-1.3	72.2*	5.1
CCOC(=O)Cn1nc(-c2ccccc2)c2cnc3ccc(C)cc3c21	-0.5	6.8	1.0	73.2*	2.7
CC(=O)NC(C)(c1ccccc1)c1nc(-c2ccc(S(C)(=O)=O)cc2)cs1 (stereo not given)	8.4	-2.0	.	.	.
N/C(=N\OC(=O)c1ccc2ccccc2c1)c1ccccc1Cl	-0.4	-20.7	-0.4	.	9.3
O=C(CSc1nnc(-c2ccccc2)n1Cc1ccccc1)NNC(=O)c1ccccc1O	-1.1	59.2*	-4.5	2.0	-0.2
CC(C)(C)c1ccc(OCCCNCc2ccccc2)cc1	-2.0	-15.5	-0.8	94.7*	-0.7
CCOc1ccccc1NC(=O)c1nc(S(=O)(=O)Cc2cccc(C)c2)ncc1Cl	5.4	-20.0	-9.8	.	-10.5
COc1ccc(CCN2C(=O)CCC3=C2CCCC3=O)cc1OC	0.8	4.1	.	.	.
Cc1nc(C(F)(F)F)ccc1C(=O)N1CCC1(C)C(=O)Nc1ccc2c(c1)OCO2 (stereo not given)	-1.4	0.1	.	.	.

Screens as filed in PubChem BioAssay.
